The source made the active and inactive calls. Rule as the data show it, unless noted: active = inhibition above about 30%; inactive = the rest.
How the values were obtained:
[1] = reduced viability of SK-BR-3 breast cancer cells – cell-based, 24 h, human, pilot screen (AID 572;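 active = viability at or below 10% of carrier control in both of two separate runs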;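 also: compound exposure lasted between 18 and 24 h rather than exactly 24 h; 100% = carrier-treated control wells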); settings: SK-BR-3 viability, CellTiter-Glo luminescence, at 10 µM, stronger effect = lower value
[2] = HUVEC growth inhibition – cell-based, human, primary screen (AID 575;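 active = viability at or below 30% in both replicate assays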;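 also: 100% = median of untreated cell wells with 0.1% DMSO on each plate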); settings: HUVEC proliferation, CellTiter-Glo luminescence, 72 h; at 10 µM; stronger effect = lower value
Outline: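 Assay system: Primary human umbilical vein endothelial cells | Quantity: 1250 cells per well | Medium: Supplemented EBM, 2% fetal bovine serum | Detection: CellTiter-Glo luminescence measuring cellular ATP | Read-out: % viability vs DMSO wells | Plate: Collagen-coated 384-well format | Times: 72 h exposure, 37 °C, 5% CO2, 30 min RT equilibration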

[3] = H69AR cell proliferation blockers – human, duplicate replicates, primary screen (AID 580;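 active = viability at or under a set limit in both replicates, limit being median viability minus 3 SD, cut at about 48% in these data, passing the limit was not always enough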;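 also: 100% = mean luminescence of untreated wells and 0% = no signal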); settings: H69AR lung tumor cells viability, ATP luminescence, 72 h; at 10 µM; stronger effect = lower value
[4] = MRP1 drug-resistance reversers in H69AR cells – cell-based, doxorubicin co-treatment, pilot screen (AID 601;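 active = viability loss from added drug above about 55%, and viability with drug at most 40%, in both replicates, limit read from the data, passing the limit was not always enough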); settings: CellTiter-Glo, 72 h, at 10 µM; for differential viability (reversal): stronger effect = higher value
[5] = yeast transport mutant growth inhibition pilot in 384-well plates, post-Golgi transport modulator project (AID 636; in the data active = inhibition above about 31%); settings: absorbance 615 nm, about 18 h, stronger effect = higher value
[6] = growth suppression of yeast trafficking mutant, preliminary HTS, modulators of trafficking downstream of Golgi apparatus project, 1536-format plate, OD 615 nm (AID 637); settings: yeast transport mutant growth, absorbance 615 nm, 18 h; stronger effect = higher value
[7] = H69AR cells + 2 uM doxorubicin, measured here: viability with 2 uM doxorubicin, stronger effect = lower value
[8] = H69AR cells, compound alone cytotoxicity

Structure (SMILES)	viability [1]	viability [2]	viability [3]	differential viability (reversal) ([4]; H69AR cells + 2 uM doxorubicin)	viability [4, 7] [%]	viability [4, 8] [%]	inhibition [5]	inhibition [6]
COc1cc(C2c3c(oc4c(C)cc(C)cc4c3=O)C(=O)N2Cc2cccnc2)ccc1O (stereo not drawn)	78% (inactive)	69.1% (inactive)	80.2% (inactive)	2.59% (inactive)	77.6	80.2	0.13% (inactive)	2.42% (inactive)
O=C1c2ccccc2S(=O)(=O)N1Cc1nnc(-c2ccccc2Br)o1	88% (inactive)	102% (inactive)	95% (inactive)	17% (inactive)	78	95	-5.62% (inactive)	0.32% (inactive)
CCn1cnc2sc(C(=O)Nc3ccc4c(c3)OCO4)c(C)c2c1=O	107% (inactive)	96.2% (inactive)	94% (inactive)	11% (inactive)	83	94	-8% (inactive)	-5.27% (inactive)
COc1cccc(-c2cc(C(=O)Nc3c(C)nn(Cc4ccccc4)c3C)no2)c1	158% (inactive)	82.6% (inactive)	98.2% (inactive)	8.66% (inactive)	89.5	98.2	-5.81% (inactive)	-7.33% (inactive)
Cc1ccc(-c2nn[nH]n2)cc1	109% (inactive)	112% (inactive)	107% (inactive)	-4.72% (inactive)	111	107	-4.79% (inactive)	2.18% (inactive)
Cc1c(Cl)cccc1Nc1ccccc1C(=O)O	108% (inactive)	56.7% (inactive)	111% (inactive)	9% (inactive)	102	111	-1.17% (inactive)	5.33% (inactive)
CN1[C@@H](CC(=O)c2ccccc2)CCC[C@H]1C[C@H](O)c1ccccc1	63% (inactive)	81.4% (inactive)	84.1% (inactive)	-4.62% (inactive)	88.7	84.1	1.95% (inactive)	0.67% (inactive)
CCn1c(SCC(=O)N2CCN(c3ccc(Cl)cc3)CC2)nc2ccccc2c1=O	96% (inactive)	77.2% (inactive)	78.6% (inactive)	-12.9% (inactive)	91.5	78.6	5.89% (inactive)	25.5% (inactive)
CCCC1CCC(C(=O)Nn2cnc3ccccc3c2=O)CC1 (stereo not drawn)	101% (inactive)	108% (inactive)	91.7% (inactive)	9.62% (inactive)	82	91.7	1.17% (inactive)	7.05% (inactive)
CCOC(=O)C1CCN(C(=O)CCCCn2c(=O)[nH]c3ccccc3c2=O)CC1	90% (inactive)	114% (inactive)	101% (inactive)	6.14% (inactive)	94.9	101	3.77% (inactive)	2.62% (inactive)
CCOC(=O)c1c(NC(=O)Cn2c(=O)oc3ccccc32)oc(C)c1C(C)=O	81% (inactive)	99.3% (inactive)	101% (inactive)	5.86% (inactive)	95.1	101	-1.23% (inactive)	-4.52% (inactive)
O=C(O)COc1cccc(NC(=O)C2CCCO2)c1 (stereo not drawn)	81% (inactive)	102% (inactive)	93.3% (inactive)	-10.7% (inactive)	104	93.3	0.14% (inactive)	10.9% (inactive)
CCOC(=O)c1cc(C(C)(C)C)oc1CN	118% (inactive)	96.1% (inactive)	90.8% (inactive)	-1.73% (inactive)	92.5	90.8	-7.12% (inactive)	9.35% (inactive)
COC(=O)CNC(=O)COC(=O)c1cc(Cl)cc(Cl)c1N	104% (inactive)	96.6% (inactive)	92.6% (inactive)	-2.94% (inactive)	95.5	92.6	0.82% (inactive)	45.3% (active)
O=C(O)CCCc1ccccc1	97% (inactive)	91.8% (inactive)	98% (inactive)	1.58% (inactive)	96.4	98	-0.91% (inactive)	8% (inactive)
O=C(CN1CCN(c2nc(-c3ccc(Cl)cc3)cs2)CC1)NCc1ccco1	67% (inactive)	95.6% (inactive)	97.9% (inactive)	3.06% (inactive)	94.8	97.9	-5.07% (inactive)	-2.18% (inactive)
Cc1cc(C)cc(C(=O)N2CCC(C(N)=O)CC2)c1	91% (inactive)	105% (inactive)	97.2% (inactive)	9.71% (inactive)	87.5	97.2	-8.78% (inactive)	0% (inactive)
Cc1nnc(SCCCn2c(N3CCCCC3)nc3c2c(=O)[nH]c(=O)n3C)s1	104% (inactive)	92% (inactive)	97.4% (inactive)	10.2% (inactive)	87.1	97.4	-6.03% (inactive)	4% (inactive)

Structure (SMILES)	viability [1]	viability [2]	viability [3]	differential viability (reversal) ([4]; H69AR cells + 2 uM doxorubicin)	viability [4, 7] [%]	viability [4, 8] [%]	inhibition [5]	inhibition [6]
Cc1cc(NS(=O)(=O)c2ccc(N)cc2)no1	111% (inactive)	98.9% (inactive)	88.9% (inactive)	-12.6% (inactive)	101	88.9	1.56% (inactive)	-3.5% (inactive)
COC(=O)c1ccccc1NC(=O)C1CCN(S(=O)(=O)c2cc(C)ccc2OC)CC1	78% (inactive)	78.9% (inactive)	79.1% (inactive)	-13.2% (inactive)	92.3	79.1	-11.1% (inactive)	0.48% (inactive)
O=C(Nc1ccon1)c1cccc(S(=O)(=O)N2CCCC2)c1	96% (inactive)	99.5% (inactive)	87.8% (inactive)	-10.9% (inactive)	98.8	87.8	-2.53% (inactive)	-0.55% (inactive)
O=S(=O)(c1ccc(Br)s1)N1CCN(c2ccccc2)CC1	90% (inactive)	96.9% (inactive)	87.6% (inactive)	-4.09% (inactive)	91.7	87.6	-3.78% (inactive)	-3.27% (inactive)
CCC(c1c(C)n(C)n(-c2ccccc2)c1=O)c1c(C)n(C)n(-c2ccccc2)c1=O	78% (inactive)	103% (inactive)	100% (inactive)	8.48% (inactive)	91.5	100	-5.21% (inactive)	4.73% (inactive)
CC(NCCc1ccc(O)cc1)C(O)c1ccc(O)cc1 (stereo not drawn)	99% (inactive)	101% (inactive)	99.4% (inactive)	7.11% (inactive)	92.3	99.4	-2.73% (inactive)	0.67% (inactive)
c1ccc(-c2cc(N3CCCCC3)ncn2)cc1	105% (inactive)	101% (inactive)	99.7% (inactive)	9.16% (inactive)	90.6	99.7	-7.26% (inactive)	-0.32% (inactive)
CS(=O)(=O)NCC(c1cccnc1)N1CCN(c2ccc(F)cc2)CC1 (stereo not drawn)	107% (inactive)	113% (inactive)	92.2% (inactive)	0.865% (inactive)	91.3	92.2	-1.89% (inactive)	-3.45% (inactive)
CS(=O)(=O)N(Cc1ccccc1)c1ccc(C(=O)N2CCOCC2)cc1	95% (inactive)	105% (inactive)	97.7% (inactive)	6.74% (inactive)	91	97.7	-2.86% (inactive)	-5.57% (inactive)
CCOC(=O)CSc1nnc(NCC(=O)OC(C)C)c(=O)[nH]1	102% (inactive)	93.9% (inactive)	93.3% (inactive)	1.93% (inactive)	91.4	93.3	-1.56% (inactive)	-3.61% (inactive)
c1cc2c(cc1C1CCCN1)OCCCO2 (stereo not drawn)	103% (inactive)	113% (inactive)	91.6% (inactive)	-7.94% (inactive)	99.5	91.6	-5.21% (inactive)	2% (inactive)
CCCCC[C@H](O)/C=C/[C@@H]1[C@@H](CCCCCCC(=O)O)[C@@H](O)C[C@H]1O	113% (inactive)	89.6% (inactive)	103% (inactive)	9.71% (inactive)	93.6	103	0.26% (inactive)	2.33% (inactive)
COc1ccc(CCN(C)CCCC(C#N)(c2cc(OC)c(OC)c(OC)c2)C(C)C)cc1OC (stereo not drawn)	85% (inactive)	64.6% (inactive)	95.6% (inactive)	-5.51% (inactive)	101	95.6	5.71% (inactive)	-1.17% (inactive)
NC(=O)N1c2ccccc2C=Cc2ccccc21	95% (inactive)	79.4% (inactive)	107% (inactive)	9.74% (inactive)	97.1	107	-2.86% (inactive)	3.17% (inactive)
CCOC(=O)c1ccccc1NC1CC(=O)N(c2ccccc2C)C1=O (stereo not drawn)	98% (inactive)	101% (inactive)	98.4% (inactive)	8.82% (inactive)	89.6	98.4	-2.13% (inactive)	-6.73% (inactive)
Cc1occc1C(=O)Nc1ccc(S(=O)(=O)N2CCN(C)CC2)cc1	71% (inactive)	89.2% (inactive)	90.4% (inactive)	5.85% (inactive)	84.5	90.4	-3.01% (inactive)	1.82% (inactive)
N#CCOc1nc(N2CCOCC2)nc(N2CCOCC2)n1	99% (inactive)	96.6% (inactive)	90.8% (inactive)	-0.985% (inactive)	91.8	90.8	-7.3% (inactive)	-2.73% (inactive)
CC1=C(C(=O)N2CCOCC2)C(c2ccsc2)C2=C(CCCC2=O)N1 (stereo not drawn)	96% (inactive)	107% (inactive)	90.4% (inactive)	-0.065% (inactive)	90.5	90.4	-2.47% (inactive)	7.74% (inactive)
